Three compounds from BindingDB's records for doi:10.1128/AAC.00669-08 (Tibotec, 2008) can be followed below.

The target in assay [1] is T1, DNA polymerase alpha catalytic subunit (Homo sapiens, UniProt P09884).
T1 sequence (P09884 whole entry): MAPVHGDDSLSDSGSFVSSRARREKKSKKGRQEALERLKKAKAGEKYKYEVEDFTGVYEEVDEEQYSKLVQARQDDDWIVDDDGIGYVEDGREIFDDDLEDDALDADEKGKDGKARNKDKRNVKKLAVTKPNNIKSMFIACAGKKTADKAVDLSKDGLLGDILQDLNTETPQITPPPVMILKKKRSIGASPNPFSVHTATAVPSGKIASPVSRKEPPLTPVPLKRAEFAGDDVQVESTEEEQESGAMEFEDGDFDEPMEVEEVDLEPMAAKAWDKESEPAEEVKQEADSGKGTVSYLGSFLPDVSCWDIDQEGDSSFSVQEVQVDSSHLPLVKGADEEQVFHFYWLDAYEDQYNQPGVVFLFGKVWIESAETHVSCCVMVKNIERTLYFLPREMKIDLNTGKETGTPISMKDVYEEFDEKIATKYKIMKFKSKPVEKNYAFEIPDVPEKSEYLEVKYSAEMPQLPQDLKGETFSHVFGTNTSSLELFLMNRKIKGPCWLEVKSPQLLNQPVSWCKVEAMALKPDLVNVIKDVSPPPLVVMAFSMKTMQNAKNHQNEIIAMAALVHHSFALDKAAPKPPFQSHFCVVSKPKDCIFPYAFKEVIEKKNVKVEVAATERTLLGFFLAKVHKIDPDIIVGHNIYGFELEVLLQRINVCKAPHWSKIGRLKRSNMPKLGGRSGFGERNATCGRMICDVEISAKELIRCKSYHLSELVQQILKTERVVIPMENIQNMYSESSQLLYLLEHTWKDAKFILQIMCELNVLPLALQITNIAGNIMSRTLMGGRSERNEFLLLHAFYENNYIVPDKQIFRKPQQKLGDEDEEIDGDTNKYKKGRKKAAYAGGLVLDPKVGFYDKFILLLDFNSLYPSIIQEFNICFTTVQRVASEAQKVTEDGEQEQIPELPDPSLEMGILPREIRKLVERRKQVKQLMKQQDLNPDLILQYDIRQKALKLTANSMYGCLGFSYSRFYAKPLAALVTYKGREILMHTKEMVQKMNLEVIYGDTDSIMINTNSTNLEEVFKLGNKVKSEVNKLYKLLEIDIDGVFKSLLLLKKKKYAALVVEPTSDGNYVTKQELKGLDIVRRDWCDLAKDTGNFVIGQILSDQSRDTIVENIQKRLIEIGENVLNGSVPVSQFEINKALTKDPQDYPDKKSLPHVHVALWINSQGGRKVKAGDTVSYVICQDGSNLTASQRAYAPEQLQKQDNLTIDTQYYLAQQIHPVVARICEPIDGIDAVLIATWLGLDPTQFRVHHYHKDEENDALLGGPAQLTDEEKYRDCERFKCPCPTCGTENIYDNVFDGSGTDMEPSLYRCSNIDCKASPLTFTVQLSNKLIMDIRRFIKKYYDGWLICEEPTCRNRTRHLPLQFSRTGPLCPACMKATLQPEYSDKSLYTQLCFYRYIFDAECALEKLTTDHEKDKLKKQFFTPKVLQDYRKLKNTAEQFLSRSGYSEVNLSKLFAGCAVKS
In words: Inhibition of human DNA polymerase alpha. Put shortly:
(§1)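 Each enzyme–compound pair was tested in duplicate over 0.8 to 100 μM, with 100 μM as the highest dose. Each run included a no-inhibitor control, a solvent dilution (0.016 to 2% DMSO) and the relevant reference inhibitor. Percent inhibition at 100 μM was recorded for polymerase γ.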

The target in assay [2] is DNA polymerase beta (Homo sapiens, UniProt P06746). In words: Inhibition of human DNA polymerase beta. A digest of the protocol: as §1
In assay [3] the target is T2, DNA polymerase subunit gamma-1 (Homo sapiens, UniProt P54098).
T2 sequence (P54098 whole entry): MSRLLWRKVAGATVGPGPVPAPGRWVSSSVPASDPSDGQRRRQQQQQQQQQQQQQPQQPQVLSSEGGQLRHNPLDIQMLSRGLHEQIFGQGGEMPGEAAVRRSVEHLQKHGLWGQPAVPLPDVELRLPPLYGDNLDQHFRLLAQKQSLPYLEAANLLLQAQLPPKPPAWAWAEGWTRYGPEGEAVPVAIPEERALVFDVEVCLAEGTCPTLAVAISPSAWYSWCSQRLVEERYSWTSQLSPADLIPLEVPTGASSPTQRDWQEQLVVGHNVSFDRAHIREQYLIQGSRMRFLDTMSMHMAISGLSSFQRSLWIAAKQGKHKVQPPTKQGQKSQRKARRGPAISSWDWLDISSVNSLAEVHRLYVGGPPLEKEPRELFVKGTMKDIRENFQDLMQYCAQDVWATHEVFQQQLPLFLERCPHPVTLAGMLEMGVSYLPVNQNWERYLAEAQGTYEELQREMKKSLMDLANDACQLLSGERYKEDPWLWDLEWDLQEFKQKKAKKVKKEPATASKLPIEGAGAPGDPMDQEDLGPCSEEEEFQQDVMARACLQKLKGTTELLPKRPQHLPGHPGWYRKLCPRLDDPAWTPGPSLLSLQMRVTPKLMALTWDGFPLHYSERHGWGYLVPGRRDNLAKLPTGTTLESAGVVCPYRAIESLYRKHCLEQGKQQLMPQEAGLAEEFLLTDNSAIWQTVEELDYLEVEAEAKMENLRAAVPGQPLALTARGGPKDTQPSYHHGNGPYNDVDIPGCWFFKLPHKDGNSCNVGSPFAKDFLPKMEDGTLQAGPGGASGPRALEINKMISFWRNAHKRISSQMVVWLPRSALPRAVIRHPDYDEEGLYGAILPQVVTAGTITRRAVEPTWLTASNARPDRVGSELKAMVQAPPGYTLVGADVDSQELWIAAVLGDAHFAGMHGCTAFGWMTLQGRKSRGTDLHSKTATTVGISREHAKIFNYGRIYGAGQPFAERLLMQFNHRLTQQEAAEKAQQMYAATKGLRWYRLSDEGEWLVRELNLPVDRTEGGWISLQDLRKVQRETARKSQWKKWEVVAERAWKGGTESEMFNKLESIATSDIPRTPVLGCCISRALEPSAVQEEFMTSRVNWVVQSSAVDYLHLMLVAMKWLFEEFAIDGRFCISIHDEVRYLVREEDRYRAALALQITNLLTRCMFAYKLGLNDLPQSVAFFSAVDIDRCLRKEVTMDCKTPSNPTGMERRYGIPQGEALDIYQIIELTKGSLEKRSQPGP
Description: Inhibition of human DNA polymerase gamma. Put shortly:
as §1

For assay [4], the target named is T3, Translocator protein (Homo sapiens, UniProt P30536). In words: (§2) Inhibition of peripheral benzodiazepine BZD receptor by radioligand binding assay. A digest of the protocol:
(§3)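 Radioligand binding assays for the GABA-A central BZD receptor and the peripheral BZD receptor were run as a single experiment in duplicate.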

Assay [5] addresses T3, Translocator protein. The description is as §2. A digest of the protocol: as §3
This is another data set of the same source.

pIC50: −log10 of the molar value.

As a reminder, the pIC50 is the IC50 on a negative log10 scale, so that one unit is a factor of ten.

T3 sequence (P30536 whole entry): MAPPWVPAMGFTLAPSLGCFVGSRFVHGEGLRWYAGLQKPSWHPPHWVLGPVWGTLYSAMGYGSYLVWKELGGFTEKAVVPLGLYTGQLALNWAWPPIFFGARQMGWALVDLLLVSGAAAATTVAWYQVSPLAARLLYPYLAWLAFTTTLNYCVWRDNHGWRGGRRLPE

Take `CC(=O)N1c2ccccc2N=C2CC(C)(C)CC(=O)C2C1c1ccc(Cl)cc1Cl` (stereo not drawn) [10-acetyl-11-(2,4-dichlorophenyl)-3,3-dimethyl-2,3,4,5,10,11-hexahydro-1H-dibenzo[b,e][1,4]diazepin-1-one]: the pIC50 in assay [1], in assay [2] and in assay [3] was less than 4.00 in each case.
As to `COc1ccc(C2C3C(=O)CC(C)(C)CC3=Nc3ccccc3N2C(C)=O)cc1OCc1ccccc1` (stereo not drawn) [10-acetyl-11-(3-(benzyloxy)-4-methoxyphenyl)-3,3-dimethyl-2,3,4,5,10,11-hexahydro-1H-dibenzo[b,e][1,4]diazepin-1-one], the pIC50 in assay [1], in assay [2] and in assay [3] was less than 4.00 in each case.
For the compound `CC(=O)N1c2cccc(O)c2N=C2CC(C)(C)CC(=O)C2C1c1ccc(OCc2ccccc2)cc1Cl` (stereo not drawn) [10-acetyl-11-(4-(benzyloxy)-2-chlorophenyl)-6-hydroxy-3,3-dimethyl-2,3,4,5,10,11-hexahydro-1H-dibenzo[b,e][1,4]diazepin-1-one], the pIC50 in assay [4] and in assay [5] was less than 4.52 throughout.
